The list is not random: actives were taken first. Their share in the collection is about 1.7%.
CASP6 VEID inh: inhibitors of human caspase-6. inhibition, % at 12.5 µM. purified caspase-6, Z-VEID-R110 cleavage fluorescence. P55212. 350,000 compounds, 0.53% hits;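 active means mean inhibition across replicates at least about 35%, with every replicate also reaching that limit, limit read from the data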;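 further: 0% = median of neutral control wells and 100% = no fluorescence left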
LMPTP block: blocks human LMPTP phosphatase | P24666 | recombinant LMPTP-A, OMFP fluorogenic substrate, fluorescence intensity | inhibition, % at 20 µM | 360,000 compounds, 0.22% hits;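 active means compounds that cut the enzyme signal by at least half of the control window in the single-dose screen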;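 further: plate controls were DMSO wells with enzyme plus substrate for no effect and substrate without enzyme for full effect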
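Material: LMPTP-A; amount: 0.625 nM enzyme; doses: single 20 µM dose; times: reaction 50 min, room temperature, dark; technique: fluorescence intensity of OMFP turnover product; benchmarks: no-enzyme and uninhibited controls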
DNMT1 block: inhibitors of human DNMT1 | inhibition (reported as % activation of signal), % at 10 µM | DNMT1 molecular beacon, Hinp1I cleavage, fluorescence | AID 588458 | 360,000 compounds, 0.83% hits; in the data active means inhibition above about 50%
Target sequence (P26358 504-1616 limits assumed): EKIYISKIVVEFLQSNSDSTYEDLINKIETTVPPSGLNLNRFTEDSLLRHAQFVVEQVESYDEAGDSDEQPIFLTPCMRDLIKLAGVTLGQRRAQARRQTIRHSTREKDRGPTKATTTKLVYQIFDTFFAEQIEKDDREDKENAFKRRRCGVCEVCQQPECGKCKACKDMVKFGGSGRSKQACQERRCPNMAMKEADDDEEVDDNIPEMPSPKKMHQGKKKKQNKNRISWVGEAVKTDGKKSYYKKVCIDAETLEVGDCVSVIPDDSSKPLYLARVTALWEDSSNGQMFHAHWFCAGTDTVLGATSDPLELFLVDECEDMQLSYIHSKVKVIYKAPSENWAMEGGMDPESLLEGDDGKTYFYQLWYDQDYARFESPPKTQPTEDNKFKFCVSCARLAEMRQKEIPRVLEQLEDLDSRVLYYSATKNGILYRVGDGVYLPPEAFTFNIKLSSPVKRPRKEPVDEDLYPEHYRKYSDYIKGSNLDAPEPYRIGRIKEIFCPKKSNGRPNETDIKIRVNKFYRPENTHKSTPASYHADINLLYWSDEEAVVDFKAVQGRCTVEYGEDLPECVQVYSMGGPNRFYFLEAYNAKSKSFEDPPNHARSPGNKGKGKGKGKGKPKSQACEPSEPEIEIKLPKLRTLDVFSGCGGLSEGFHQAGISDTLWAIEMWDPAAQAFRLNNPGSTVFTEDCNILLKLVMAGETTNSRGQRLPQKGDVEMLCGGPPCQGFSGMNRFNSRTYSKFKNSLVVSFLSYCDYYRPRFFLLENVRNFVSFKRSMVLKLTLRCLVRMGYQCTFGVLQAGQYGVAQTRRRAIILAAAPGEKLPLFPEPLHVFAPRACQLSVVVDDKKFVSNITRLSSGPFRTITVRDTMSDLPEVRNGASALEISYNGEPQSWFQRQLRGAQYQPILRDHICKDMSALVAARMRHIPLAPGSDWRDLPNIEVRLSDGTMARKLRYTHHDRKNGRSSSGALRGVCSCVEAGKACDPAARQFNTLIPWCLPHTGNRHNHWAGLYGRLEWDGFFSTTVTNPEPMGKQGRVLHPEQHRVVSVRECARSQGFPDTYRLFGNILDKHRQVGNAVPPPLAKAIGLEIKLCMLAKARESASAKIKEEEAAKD
Scp1 inh: Scp-1 (human) phosphatase inhibition; Q9GZU7; Recombinant Scp1, phosphopeptide, malachite green phosphate absorbance; inhibition, % at 20 µM; 340,000 compounds, 0.88% hits; AID 493091;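 active means inhibition above about 50% at 20 µM, limit read from the data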;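 further: plate controls were DMSO wells with enzyme for no effect and wells lacking enzyme for full effect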
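Test system: SCP-1 phosphatase catalytic domain, residues 76-261 | Compound dosing: One concentration, 20 µM, with 1.0% DMSO | Schedule: 45 min room-temperature reaction, 5 min colour, 30 min stabiliser | Detection: Absorbance at 630 nm | Read-out basis: % inhibition of SCP-1 phosphate liberation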
STEP block: inhibitors of human striatal-enriched phosphatase STEP; P54829; recombinant STEP, OMFP fluorogenic substrate, fluorescence; inhibition, % at 20 µM; 360,000 compounds, 0.25% hits; AID 588621;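 active means inhibition at 20 µM, scaled per plate between control wells, above about 37%, limit read from the data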;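 further: 0% = DMSO with enzyme and substrate and 100% = substrate only without enzyme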
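System: STEP (striatal-enriched tyrosine phosphatase) enzyme, cell-free; medium: Bis-Tris pH 6.0 buffer with DTT, detergent; dosing: 20 µM, 1% DMSO; times: reaction 20 min, ambient temperature; detection: fluorescence, 480/540 nm; read-out basis: normalized % inhibition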
SUMO1 PPI mod: SUMO1-SIM interaction modulation; 360,000 compounds, 0.33% hits; AID 602429; SUMO1 binding to a labelled peptide, TR-FRET, 1 h; inhibition, % at 20 µM; P63165; in the data active means inhibition above about 37%
STEP conf: STEP (human) phosphatase inhibition, single concentration confirmation; 520 compounds, 32% hits; inhibition, % at 20 µM; recombinant STEP, OMFP fluorogenic substrate, fluorescence; shares compounds with STEP block; AID 623866; call rule not given here;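 further: 0% = enzyme with substrate plus DMSO and 100% = substrate without enzyme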
An asterisk follows results filed as active; / = not tested or not shown.

SMILES | CASP6 VEID inh | LMPTP block | DNMT1 block | Scp1 inh | STEP block | SUMO1 PPI mod | STEP conf
O=C(/C=C/c1ccccc1Cl)N1CCN(c2ncccn2)CC1 | / | -1 | 7 | -1 | 68* | -7 | -4
COC(=O)c1ccn(CSc2c(F)c(F)cc(F)c2F)n1 | 2 | -1 | 1 | -5 | -2 | 3 | /
CC(C)CNC(=O)COC(=O)c1c2c(nc3ccccc13)/C(=C\c1cccs1)CC2 | 0 | 6 | -1 | 7 | 0 | -8 | /
COc1ccc(C(=O)Nc2ccc(/C(C)=N/NC(=O)c3ccncc3)cc2)cc1 | 0 | 54* | 22 | / | 82* | -6 | 19
CC(C)(C)NC(=O)C(OC(=O)c1cccs1)c1ccccc1 (stereo not given) | -2 | 0 | 1 | -8 | -1 | -2 | /
COc1ccccc1NS(=O)(=O)c1ccc(NN=C2CCCCC2)c([N+](=O)[O-])c1 | / | 2 | -11 | -6 | 92* | -21 | 5
CCc1ccc(Nc2nc(N)nc(CSc3nc4ccccc4s3)n2)cc1 | / | -2 | 7 | -11 | 43* | -2 | 8
Nc1c(C(=O)c2ccc(Br)cc2)oc2ccccc12 | -1 | 0 | -4 | -10 | 43* | -6 | 19
Cc1ccc(Cn2c(SCCN3CCCCC3)nc3c2c(=O)[nH]c(=O)n3C)cc1 | 0 | -2 | -3 | -4 | 61* | 1 | 26
CC1(C)NC(=O)N(CCCCOc2ccc3c(c2)CCC3)C1=O | / | -1 | -6 | -14 | 3 | 3 | /
Cc1ccc(C(=O)CSc2nnc3c4ccccc4nc(C(C)(C)C)n23)cc1 | 0 | 3 | 0 | -13 | 0 | 3 | /
CC(=O)N1CCC(N(CCN2CCOCC2)C(=S)Nc2ccc(C)cc2)CC1 | 3 | -3 | 0 | -5 | 63* | 2 | 21*
Fc1ccc(-n2c(=S)[nH]c3cccnc32)cc1 | 0 | 1 | 5 | -4 | 65* | 1 | 17
O=C(Nc1cc(=O)[nH]c2ncnn12)c1ccco1 | 0 | -2 | 1 | 6 | 0 | 4 | /
CC(C)Oc1ccc(OCCCN2CCCCCC2)cc1 | / | -1 | -1 | -6 | 53* | -5 | -16
COC(=O)c1c(NC(=O)COC(=O)c2ccccc2O)sc2c1CCCCC2 | -2 | -1 | 15 | -5 | 2 | 4 | /
N#C/C(=C/c1ccc(OCc2ccc(C(=O)O)cc2)c(Br)c1)c1cccc(F)c1 | 3 | 86* | 93* | 50* | 94* | 20 | 16
COc1ccc(Cl)cc1NC(=O)CN(C)C1CCCCC1 | / | -1 | 2 | 1 | 1 | -1 | /
C=CCN(Cc1ccc(Br)s1)C(=O)c1ccc(OCc2c(C)noc2C)cc1 | 1 | 2 | -3 | / | 2 | -2 | /
CCOC(=O)C1=C(C)NC(=O)NC1c1ccc(OCC(=O)N2CCCCC2)cc1 (stereo not given) | / | -1 | 3 | 0 | 3 | -2 | /
CN1CCN(C(=S)c2ccc(Br)cc2)CC1 | 0 | 1 | 0 | -1 | 80* | 0 | 43*
Cc1cccc(C)c1NC(=S)N(Cc1ccco1)C1CCN(C(C)C)CC1 | -8 | 1 | 2 | -5 | 46* | 3 | 8
Cc1cccc(NC(=O)CCC(=O)N/N=C/c2cccnc2)c1 | 1 | 0 | 3 | -5 | -1 | -6 | /
CC(=O)c1ccc(Nc2c3c(nc4ccccc24)CCCC3)cc1 | 6 | 20 | -3 | 6 | -1 | 1 | /
O=C(O)C1C2C=CC(C2)C1C(=O)N1CCc2ccccc21 (stereo not given) | / | 0 | 6 | -5 | 3 | -3 | /
SMILES | CASP6 VEID inh | LMPTP block | DNMT1 block | Scp1 inh | STEP block | SUMO1 PPI mod | STEP conf
Cc1ccc(C(=S)N2CCN(Cc3ccccc3)CC2)s1 | 0 | 2 | -2 | -8 | 78* | 1 | 42*
NC(=O)c1ccsc1NC(=O)CSc1ncnc2sccc12 | 4 | 18 | -6 | -12 | 1 | 10 | /
Oc1ccc(C=NN=C2c3ccccc3-c3ccccc32)c(O)c1 | 2 | 4 | -44 | -5 | -3 | -8 | /
COc1ccc(NC(=S)N2CCN(c3ncccn3)CC2)c(OC)c1 | -1 | -1 | -1 | -11 | 85* | 1 | 27
O=C(/C=C/c1ccco1)Nc1ccc2c(c1)OCO2 | 2 | -1 | 4 | -7 | 1 | -9 | /
Cc1ccc(C(=O)c2oc3ccccc3c2N)cc1 | / | -1 | -3 | -6 | -4 | -18 | /
COCCN(C(=S)Nc1c(C)cc(C)cc1C)C(C)c1cccnc1 (stereo not given) | 1 | 1 | -2 | -7 | 50* | 2 | 21*
COc1ccc(C(O)c2nc(-c3ccccc3C)cs2)cc1 (stereo not given) | 1 | 1 | -1 | / | 1 | 1 | /
CCNc1nc(NC(N)=S)nc(NC(C)(C)C)n1 | 0 | 2 | -1 | -9 | 37* | 0 | 10
COc1ccc(C(=O)Nc2cc(-c3ccc(C)cc3)no2)cc1 | -2 | 1 | 5 | -1 | 94* | 0 | -5
Nc1c(C(=O)N/N=C/c2cccnc2)oc2nc(-c3ccccc3)cc(-c3ccco3)c12 | 6 | 4 | -12 | -7 | 0 | -5 | /
Cc1cccc(N2CCN(C(=O)c3ccc(CS(=O)(=O)c4ccccc4C)o3)CC2C)c1 (stereo not given) | / | 0 | -2 | 5 | 0 | 0 | /
COC(=O)C1=C(CS(=O)(=O)c2ccc(Cl)cc2)NC(=O)NC1c1ccc(O)cc1 (stereo not given) | 1 | -1 | 27 | 8 | 93* | -3 | 1
CCc1cnc(N2[C@@H](C#N)[C@H](c3ccc(-c4cccc(F)c4)cc3)[C@@H]2CO)s1 | -1 | / | / | / | / | / | /
COc1cc(NC(=S)N2CCN(CCO)CC2)c(OC)cc1Cl | 0 | -2 | -4 | -4 | 3 | 1 | /
Cc1cccc(N2CCN(C(=O)CCNS(=O)(=O)c3ccc4c(c3)oc(=O)n4C)CC2)c1C | 5 | 0 | -2 | 7 | 74* | -3 | 1
CC(C)N(C)CCOC(=O)c1ccccc1Br | / | -2 | 21 | -2 | 78* | 3 | -4
C#CCN(C[C@H]1[C@H](OC(=O)NCCCCCC)[C@H](OC(=O)NCCCCCC)C[C@H]2C(=O)N(c3ccccc3)C(=O)[C@@H]12)S(=O)(=O)c1ccc(C)cc1 | -3 | -6 | 4 | / | -5 | -1 | /
O=C(O)c1cccc(S(=O)(=O)NNc2ccccc2C(F)(F)F)c1 | 40* | 6 | 9 | 28 | 44* | 88* | 9
Cc1ccc2nc(Nc3ccc(F)cc3)c3nncn3c2c1 | 2 | 27 | 27 | -13 | 45* | 10 | 6
CC(OC(=O)C(C)N1C(=O)C2C3C=CC(C4CC34)C2C1=O)C(=O)c1ccccc1 (stereo not given) | 0 | -1 | 10 | -7 | 3 | 0 | /

Source: PubChem (several laboratories)
